Assay results: paper PMC5910468 (Advances in Therapy, 2018)
Where two headings read alike, the source gives them in different places.

Columns and labels:
[1] = type: in vivo, human; conditions: for AUC0–168h,sema,SS estimated race ratio [95% CI] (Japanese/Caucasian) / Cmax,sema,SS estimated race ratio [95% CI] (Japanese/Caucasian): steady state
Method in brief: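 Healthy Japanese or Caucasian men, s.c. once weekly with stepwise escalation from 0.25 mg. Plasma drug measured by validated LC–MS/MS. Dense sampling 0–168 h after first dose and 0–840 h after last dose (day 84), with pre-dose troughs from day 7 to 84. AUC0–168h by linear trapezoidal method at actual times. Racc,DC = (AUC_SS/last dose)/(AUC_SD/first dose). Log values fitted by linear normal model (race, dose, race×dose) and back-transformed to ratios with 95% CI.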

[2] = type: in vivo, human; conditions: for Gastrointestinal disorders, proportion of subjects / Adverse events, proportion of subjects: 8 subjects
Method in brief: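 Double-blind, placebo-controlled, 13 weeks of once-weekly s.c. dosing plus 5 weeks of follow-up. Monitored adverse events, hypoglycemic episodes, vital signs, ECG and physical examination. Laboratory tests covered hematology, biochemistry, calcitonin and urinalysis, and anti-drug antibodies were measured at follow-up. Every randomized subject given at least one dose was included in the safety analysis.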

[3] = Pulse rate change from baseline to end of treatment; type: in vivo, human
[4] = Anti-semaglutide antibodies; type: in vivo, human; conditions: both populations, 0.5 and 1.0 mg, at follow-up
[5] = semaglutide; cited from earlier work
[6] = SUSTAIN 6, no change with placebo, cited from earlier work
[7] = semaglutide 0.5 mg s.c. once weekly
[8] = semaglutide 1.0 mg s.c. once weekly
[9] = Japanese subjects, 0.5 mg, placebo 16.7%
[10] = Japanese subjects, 1.0 mg, placebo 16.7%

## CC[C@H](C)[C@H](NC(=O)[C@H](Cc1ccccc1)NC(=O)[C@H](CCC(=O)O)NC(=O)[C@H](CCCCNC(=O)COCCOCCNC(=O)COCCOCCNC(=O)CC[C@H](NC(=O)CCCCCCCCCCCCCCCCC(=O)O)C(=O)O)NC(=O)[C@H](C)NC(=O)[C@H](C)NC(=O)[C@H](CCC(N)=O)NC(=O)CNC(=O)[C@H](CCC(=O)O)NC(=O)[C@H](CC(C)C)NC(=O)[C@H](Cc1ccc(O)cc1)NC(=O)[C@H](CO)NC(=O)[C@H](CO)NC(=O)[C@@H](NC(=O)[C@H](CC(=O)O)NC(=O)[C@H](CO)NC(=O)[C@@H](NC(=O)[C@H](Cc1ccccc1)NC(=O)[C@@H](NC(=O)CNC(=O)[C@H](CCC(=O)O)NC(=O)C(C)(C)NC(=O)[C@@H](N)Cc1cnc[nH]1)[C@@H](C)O)[C@@H](C)O)C(C)C)C(=O)N[C@@H](C)C(=O)N[C@@H](Cc1c[nH]c2ccccc12)C(=O)N[C@@H](CC(C)C)C(=O)N[C@H](C(=O)N[C@@H](CCCNC(=N)N)C(=O)NCC(=O)N[C@@H](CCCNC(=N)N)C(=O)NCC(=O)O)C(C)C [Semaglutide]
[1]; overall statement, once-weekly dosing, both races and doses
  Dose-corrected accumulation ratio: approximately 2
[1]; semaglutide 0.5 mg
  Racc,DC,sema estimated race ratio [95% CI] (Japanese/Caucasian): 0.87 [0.78; 0.96]
[1]; [7]
  AUC0–168h,sema,SS estimated race ratio [95% CI] (Japanese/Caucasian): 1.06 [0.92; 1.23]
  Cmax,sema,SS estimated race ratio [95% CI] (Japanese/Caucasian): 1.06 [0.91; 1.23]
[1]; semaglutide 1.0 mg
  Racc,DC,sema estimated race ratio [95% CI] (Japanese/Caucasian): 0.90 [0.82; 1.00]
[1]; [8]
  AUC0–168h,sema,SS estimated race ratio [95% CI] (Japanese/Caucasian): 0.99 [0.85; 1.16]
  Cmax,sema,SS estimated race ratio [95% CI] (Japanese/Caucasian): 1.02 [0.87; 1.19]
[2]; Caucasian subjects, 0.5 mg, placebo 0.0%
  Gastrointestinal disorders, proportion of subjects: 25.0%
[2]; Caucasian subjects, 0.5 mg, placebo 33.3%
  Adverse events, proportion of subjects: 50.0%
[2]; Caucasian subjects, 1.0 mg, placebo 0.0%
  Gastrointestinal disorders, proportion of subjects: 25.0%
[2]; Caucasian subjects, 1.0 mg, placebo 33.3%
  Adverse events, proportion of subjects: 62.5%
[2]; [9]
  Adverse events, proportion of subjects: 75.0%
  Gastrointestinal disorders, proportion of subjects: 62.5%
[2]; [10]
  Adverse events, proportion of subjects: 62.5%
  Gastrointestinal disorders, proportion of subjects: 37.5%
[2]; any of the treatment or race groups
  Biochemistry parameters, including amylase, lipase and calcitonin: No noticeable trends
[2]; both populations, 0.5 and 1.0 mg
  ECG readings or physical examinations: no clinically significant abnormalities
[2]; both populations, 0.5 and 1.0 mg, during the trial
  Hypoglycemic events: No hypoglycemic events were reported
[2]; both populations, 0.5 and 1.0 mg, none were severe
  Severity of adverse events: mild to moderate
[3]; Caucasian subjects, 0.5 mg, placebo 2.8 bpm
  Pulse rate increase from baseline to end of treatment: 14.6 bpm
[3]; Caucasian subjects, 1.0 mg, placebo 2.8 bpm
  Pulse rate increase from baseline to end of treatment: 10.5 bpm
[3]; Japanese subjects, 0.5 mg, placebo decrease of 0.5 bpm
  Pulse rate increase from baseline to end of treatment: 8.5 bpm
[3]; Japanese subjects, 1.0 mg, placebo decrease of 0.5 bpm
  Pulse rate increase from baseline to end of treatment: 10.4 bpm
[4]
  Development of anti-semaglutide antibodies: No subjects developed anti-semaglutide antibodies
[5]
  Half-life (t1/2): ~ 1 week
[6]; semaglutide 0.5 mg
  Mean pulse rate increase: 2.1 bpm
[6]; semaglutide 1.0 mg
  Mean pulse rate increase: 2.4 bpm
